Laboratory results published in the RNAGym collection of RNA variant scans (doi:10.1126/science.aae0568).
Variants at the floor of the assay were thinned out.

B1: tRNA (parent)
chain: GUUCCGUUGGCGUAAUGGUAACGCGUCUCCCUCCUAAGGAGAAGACUGCGGGUUCGAGUCCCGUACGGAACG

Variants of: B1
Experiment: yeast fitness relative to wild type (ratio to wild type); higher = fitter; tRNA-Arg(CCU), competitive growth, 37 C, YPD
Outline: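 Variants of the tRNA-Arg(CCU) gene were chemically synthesised with a 3% per-site mutation rate across 69 sites and placed at the native genomic locus in Saccharomyces cerevisiae. Six parallel replicates of the pooled strains were competed in YPD at 37°C for 24 hours, and gene amplicons from the start and end populations were read by 100-nucleotide paired-end sequencing. Darwinian fitness relative to wild type was derived from changes in genotype frequencies. Genotypes required ≥ 100 starting reads, and estimates < 0.5 were set to 0.5.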

Variant | yeast fitness
GUUCCGUUGGCGUAAUGGUAACGCGUCUCCCUCCUACGGAGAAGACUGCGGGUUUGAGUCCCAUACCGAACG | 0.617
GUUCCGUUGGCGUAAUGGUAACGCGUCUCCCUCCUACGGAGAAGACUGCGGGAUCGAGUCCCGUACGGAACG | 0.632
GUUCCGUUGGCGUAAUGGUAACGCGUCUCCCUCCUACGGAGAAGACUGCGGGUUGGAGUCCCGUACGCAACG | 0.556
GUUCCGUUGGCGUAAUGGUAACGCGUCUCCCUCCUACGGAGAAGACUGCGGGUUCAAGUCCCGUACGGUACG | 0.647
GUUCCGUUGGCGUAAUGGUAACGCGUCUCCCUCCUAGGGAGCAGACUGCGGGUUGGAGUCCCGUACGCAACG | ≤ 0.5
GUUCCGUUGGCGUAAUGGUAACGCGUCUCCCUCCUAGGGUGAAGACUGAGGGUUCGUGUCCCGUACGGAACG | ≤ 0.5
GUUCCGUUGGCGUAAUGGUAACGCGUCUCCCUCCUACGGAGAAGACUGCGAGUUCGAGUCCCGUACAGAACG | 0.584
GUUCCGUUGGCGUAAUGGUAACGCGUCUCCCUCCUACGGAGAAGACUGCGGGUUCGAGUCCUGUACGGAUCG | ≤ 0.5
GUUCCGUUGGCGUAAUGGUAACGCGUCUCCCUCCUACGCAGAAGACUGCGGGUUCGAGUCCCGUUCGGAACG | ≤ 0.5
GUUCCGUUGGCGUAAUGGUAACGCGUCUCCCUCCUACGGACAAGGCUGCGGGUUCGAGUCCCGUACGGAACG | ≤ 0.5
GUUCCGUUGGCGUAAUGGUAACGCGUCUCCCUCCUACGGAGAAGACUGGGGGUUCGCGUCCCGUACGGAGCG | 0.516
GUUCCGUUGGCGUAAUGGUAACGCGUCUCCCUCCUAGGGAGCAGACUGCGGGUUCGAGUCCCGUCCGGCACG | 0.616
GUUCCGUUGGCGUAAUGGUAACGCGUCUCCCUCCUAGGGAGGAGACUGCGGGUUCGAGUCCCGUACGGAACG | 0.838
GUUCCGUUGGCGUAAUGGUAACGCGUCUCCCUCCUACGGAGAAGUCUGCGCGUUCGAGUCCCGUACGGAACG | ≤ 0.5
GUUCCGUUGGCGUAAUGGUAACGCGUCUCCCUCCUACGGAGAAGACUGGGGGUUCGAGUCCCGUACGGAACG | 0.729
GUUCCGUUGGCGUAAUGGUAACGCGUCUCCCUCCUAGGGCGAAGACUGCGGGUUCGAGUCGCGUACGGUACG | ≤ 0.5
GUUCCGUUGGCGUAAUGGUAACGCGUCUCCCUCCUACGGAGAAGACCGCGGGUUCGAGUCCCGUACGGAACG | 0.81
GUUCCGUUGGCGUAAUGGUAACGCGUCUCCCUCCUACGGAGAAGACUGCGGGUUCGAGUCCUGUAGGGAACG | ≤ 0.5
GUUCCGUUGGCGUAAUGGUAACGCGUCUCCCUCCUACGGAGAAGACUGCGGGUUCGAGUCCCGUACCGAACG | 0.846

Variant | yeast fitness
GUUCCGUUGGCGUAAUGGUAACGCGUCUCCCUCCUACGGAGAAGACUGCGGGUUCGAGUCCCGUACAGAACG | 0.696
GUUCCGUUGGCGUAAUGGUAACGCGUCUCCCUCCUACCGAGAAGACUGCGGGUCCGAGUCUCGUACGGAACG | 0.678
GUUCCGUUGGCGUAAUGGUAACGCGUCUCCCUCCUACGGAGAAGACUGCGGGUUCGAGUACCGUACGGAGCG | 0.592
GUUCCGUUGGCGUAAUGGUAACGCGUCUCCCUCCUACGGAGAAGAGUGCGAAUUCGAGUCCCGUACGGAACG | ≤ 0.5
GUUCCGUUGGCGUAAUGGUAACGCGUCUCCCUCCUACGGAGAAGACUGCGGGUUCGAGUCCCGGACGGAACG | 0.684
GUUCCGUUGGCGUAAUGGUAACGCGUCUCCCUCCUACGGAGAAGACUGCGGGUUCGAGGCCCGUACGGAACG | 0.712
GUUCCGUUGGCGUAAUGGUAACGCGUCUCCCUCCUACAGAGAAGACUGCGGGUUAGAGUCCCGUCCGGAACG | ≤ 0.5
GUUCCGUUGGCGUAAUGGUAACGCGUCUCCCUCCUACGGAGAAGAUUGCGGGUUCGAGUCCCGUACGGCACG | 0.682
GUUCCGUUGGCGUAAUGGUAACGCGUCUCCCUCCUACGGAGAAGACUGCGGGUUCGAGUCCCGUGCGUAACG | 0.801
GUUCCGUUGGCGUAAUGGUAACGCGUCUCCCUCCUACGGAGAAGACUGUGGGUUCGAGUGCCGUACGGAACG | ≤ 0.5
GUUCCGUUGGCGUAAUGGUAACGCGUCUCCCUCCUAGGGAGGAGACUGCGGGUUCGAGUCCCGUACGGAUCG | 0.539
GUUCCGUUGGCGUAAUGGUAACGCGUCUCCCUCCUACGGAGAAGACUGUGAGUUCGAGUCCCGUACGGAACG | ≤ 0.5
GUUCCGUUGGCGUAAUGGUAACGCGUCUCCCUCCUACGCAGAAGACUGCGGGUUUGAGUCACGUACGGAACG | 0.532
GUUCCGUUGGCGUAAUGGUAACGCGUCUCCCUCCUACGGAGAAGACUGCGGCUUCGAGUCCCGUACGGAACG | 0.537
GUUCCGUUGGCGUAAUGGUAACGCGUCUCCCUCCUACGGAGAAGACUGCGGCUUCGAGUGACGUAUGGAACG | ≤ 0.5
GUUCCGUUGGCGUAAUGGUAACGCGUCUCCCUCCUACGGAGAAGACUGCGGGUUCGAGUCCCGUACGAAACG | 0.729
GUUCCGUUGGCGUAAUGGUAACGCGUCUCCCUCCUACGGAGAAGACUGCGGGUUCGAGUCCCGUACGUAACG | 0.761
GUUCCGUUGGCGUAAUGGUAACGCGUCUCCCUCCUACCGAGAAGACUGCGGGUUUGAGUCCCGUACGGAACG | ≤ 0.5
